These results are taken from ChEMBL document CHEMBL1157636, “Novel C-aryl glucoside SGLT2 inhibitors as potential antidiabetic agents: 1,3,4-Thiadiazolylmethylphenyl glucoside congeners” (Bioorg Med Chem, 2010).

For orientation: IC50 means the concentration that gives 50% inhibition. As a reminder, the Cmax is the highest concentration seen after dosing. The term Tmax denotes the time at which the peak concentration occurs. The term bioavailability denotes dose-corrected exposure relative to a reference, in per cent.

In data set [1] the target is T1, Sodium/glucose cotransporter 2 (Homo sapiens, UniProt P31639).
T1 sequence (P31639 whole entry): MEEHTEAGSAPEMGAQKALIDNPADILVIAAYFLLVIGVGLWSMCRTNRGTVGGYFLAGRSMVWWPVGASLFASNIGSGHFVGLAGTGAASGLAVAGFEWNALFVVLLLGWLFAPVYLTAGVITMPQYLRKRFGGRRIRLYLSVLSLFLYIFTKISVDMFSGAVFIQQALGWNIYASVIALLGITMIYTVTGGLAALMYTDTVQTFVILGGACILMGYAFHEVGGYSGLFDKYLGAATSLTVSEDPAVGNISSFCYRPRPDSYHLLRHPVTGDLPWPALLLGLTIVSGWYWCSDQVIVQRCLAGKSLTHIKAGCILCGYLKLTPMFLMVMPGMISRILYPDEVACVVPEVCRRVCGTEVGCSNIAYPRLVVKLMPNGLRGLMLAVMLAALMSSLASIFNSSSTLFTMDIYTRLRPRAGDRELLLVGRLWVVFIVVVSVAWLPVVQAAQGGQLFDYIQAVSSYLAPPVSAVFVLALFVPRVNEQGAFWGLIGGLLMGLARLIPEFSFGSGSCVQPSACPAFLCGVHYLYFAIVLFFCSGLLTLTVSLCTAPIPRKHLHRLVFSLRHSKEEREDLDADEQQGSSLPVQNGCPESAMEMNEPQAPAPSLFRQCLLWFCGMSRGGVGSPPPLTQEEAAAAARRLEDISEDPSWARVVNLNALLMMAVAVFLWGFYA
Put plainly: Inhibition of human recombinant SGLT2 expressed in CHO cells by liquid scintillation counting. Type of data set: cell-based. A digest of the protocol: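 hSGLT2 cloned from human kidney cDNA; stable clones selected by G418 resistance. Preincubated 10 min at 37 °C in sodium-free choline buffer pH 7.4. Then 2 h at 37 °C in Na⁺ uptake buffer with 1 mM unlabeled AMG plus ¹⁴C-AMG and inhibitor or DMSO. Washed, radioactivity counted; IC50 by nonlinear regression.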

A short description of data set [2]: Cmax in Sprague-Dawley rat at 5 mg/kg, po. Type of data set: ADME, organism-based. Further details: dose 5 mg/kg, route oral. The settings on record: in vivo.
Data set [3] has as its system Rattus norvegicus. Put plainly: Effect on urinary glucose excretion in normal fasted Sprague-Dawley rat at 10 mg/kg, po subsequently co-treated with glucose measured up to 24 hrs relative to untreated control. In kind it is ADME, organism-based, Urine. Set-up: dose 10 mg/kg, route oral. The settings on record: in vivo. A digest of the protocol: (§1)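 Overnight-fasted male SD rats placed in metabolism cages for 24 h baseline urine, then randomized and given single oral drug or vehicle followed by oral 50% aqueous glucose (2 g/kg). Urine collected 24 h, re-fed 1 h after glucose challenge. Urine volume measured and glucose determined enzymatically. Values normalized per 200 g body weight; means ± S.E.M., ANOVA with Dunnett's test.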

In data set [4] the test system is Rattus norvegicus. Put plainly: Effect on urine volume in normal fasted Sprague-Dawley rat at 10 mg/kg, po subsequently co-treated with glucose measured up to 24 hrs relative to untreated control. Type of data set: ADME, organism-based. Further details: dose 10 mg/kg, route oral. The settings on record: in vivo. A digest of the protocol: as §1
The subject of another data set is Mus musculus. Put plainly: Antidiabetic activity in db/db mouse assessed as reduction in blood glucose level at 10 mg/kg, po after 4 hrs relative to untreated control. Type of data set: functional. Further details: scale not given: the % may be the effect or the level left. A digest of the protocol:
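Diabetic db/db mice (n = 4 per group), randomized by weight and given single oral dose of vehicle or drug. Reduction versus vehicle controls at 4 h; means ± S.E.M., one-way ANOVA with Dunnett's test.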

Data set [5] can be described thus: Tmax in Sprague-Dawley rat at 5 mg/kg, po. Set-up: dose 5 mg/kg, route oral. Type of data set: ADME, organism-based. As to conditions: in vivo.
A short description of data set [6]: Elimination half life in Sprague-Dawley rat at 5 mg/kg, po. Type of data set: ADME, organism-based. As to conditions: in vivo, read-out: beta t1/2 (converted). Further details: dose 5 mg/kg, route oral.
A short description of data set [7]: Oral bioavailability in Sprague-Dawley rat at 5 mg/kg. In kind it is ADME, organism-based. The settings on record: in vivo.
Data set [8] concerns Rattus norvegicus. Put plainly: Effect on urinary glucose excretion in normal fasted Sprague-Dawley rat at 10 mg/kg, po subsequently co-treated with glucose measured up to 24 hrs relative to untreated control. The settings on record: in vivo.

Each structure is given as a SMILES string. Bounds are passed on as bounds.

In the case of `OC[C@H]1O[C@@H](c2ccc(Cl)c(Cc3nnc(-c4csc(-c5ccncc5)n4)s3)c2)[C@H](O)[C@@H](O)[C@@H]1O`, the IC50 in data set [1] stood at 0.0726 µM.
The same measure, in the same setting: to `Cc1noc(C)c1-c1nnc(Cc2cc([C@@H]3O[C@H](CO)[C@@H](O)[C@H](O)[C@H]3O)ccc2Cl)s1` belongs above 10 µM.
On to `OC[C@H]1O[C@@H](c2ccc(Cl)c(Cc3nnc(-c4ccco4)s3)c2)[C@H](O)[C@@H](O)[C@@H]1O`, for which the highest level in [2] (Cmax) was 50 ng/mL. Also, the “fold change (FC)” value turned out to be 100 with Rattus norvegicus [3], 1.4 in the data set on Rattus norvegicus [4] and 100 with Rattus norvegicus [8]. Further, the Activity in the data set with Mus musculus was 72.8%. In [5], the Tmax amounted to 19.8 min. Further, in data set [6], the half-life was 51.6 min. This compound registered a bioavailability in [7] of 7.7%.
For the compound `CCc1noc(C)c1-c1nnc(Cc2cc([C@@H]3O[C@H](CO)[C@@H](O)[C@H](O)[C@H]3O)ccc2Cl)s1`, the IC50 in [1] is above 10 µM.
As to `CC(C)(c1ccc(Cl)cc1)c1nnc(Cc2cc(C3O[C@H](CO)[C@@H](O)[C@H](O)[C@H]3O)ccc2Cl)s1` (some centres not stated), the IC50 in data set [1] is above 10 µM.
`CC(C)(C)c1nnc(Cc2cccc(C3O[C@H](CO)[C@@H](O)[C@H](O)[C@H]3O)c2)s1` (some centres not stated): the IC50 in data set [1] was above 10 µM.
Take `COc1ccc(Cc2ccccc2O[C@@H]2O[C@H](CO)[C@@H](O)[C@H](O)[C@H]2O)cc1` [SERGLIFLOZIN A]: in [1], the IC50 came to 0.00625 µM.
Still for that read-out and setting: to `OC[C@H]1OC(c2ccc(Cl)c(Cc3nnc(Cc4ccc(Cl)cc4)s3)c2)[C@H](O)[C@@H](O)[C@@H]1O` (some centres not stated) belongs 2.39 µM; to `CCCc1nnc(Cc2cccc([C@@H]3O[C@H](CO)[C@@H](O)[C@H](O)[C@H]3O)c2)s1`, 6.91 µM.
In the case of `Cn1nc(-c2nnc(Cc3cc([C@@H]4O[C@H](CO)[C@@H](O)[C@H](O)[C@H]4O)ccc3Cl)s2)c2ccccc21`, in data set [1], the IC50 is 3.28 µM.
